Laboratory results as given in paper PMC5832441 (Nature, 2017).

Tests used:
[1] = test system: calcitonin receptor (CTR); assay: cAMP accumulation in transfected COS7 or 3T3-FlpIn cells; type: cell-based, human
Method in brief: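 COS7 or 3T3-FlpIn cells transfected with PEI (DNA:PEI 1:6 in 150mM NaCl, 15 min), plated at 3 × 10⁴/well and held 48 h at 37°C, 5% CO₂. Signals converted to cAMP using a parallel standard curve, then normalised to 100 μM forskolin within each cell line. For efficacy, Black-Leff operational model (Logτ_c) applied, corrected for cell-surface expression.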

[2] = test system: calcitonin receptor (CTR); assay: ERK1/2 phosphorylation; type: cell-based, human; details: H302A mutant, 3T3-FlpIn cells; four independent experiments in duplicate
Method in brief: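 3T3-FlpIn cells grown in DMEM with 10% v/v FBS at 37°C. Transient transfection used PEI; DNA and PEI in 150mM NaCl were combined 1:6 and left 15 min before adding to the cell suspension. Cells were plated at 3 × 10⁴/well and held 48 h at 37°C, 5% CO₂ before the pERK1/2 AlphaScreen read.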

[3] = test system: CTR; details: cited from earlier work
[4] = test system: calcitonin receptor (CTR); assay: Whole cell radioligand competition binding with 125I-sCT; parameters: species or system human; details: competition with 125I-sCT(8-32), N130D mutant; five independent experiments
Method in brief: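 Cos7 cells in DMEM/10% FBS, transiently transfected with PEI (DNA:PEI 1:6 in 150mM NaCl, 15 min) and seeded at 3 × 10⁴/well for 48 h at 37°C, 5% CO₂. Total binding: 0.05 nM ¹²⁵I-sCT(8-32) alone. Nonspecific binding: co-incubation with 1 μM sCT(8-32). Each experiment normalised to its own specific binding.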

[5] = test system: HA-FLAG-3C-CTR-3C-8xHis CTR with Gs protein heterotrimer; assay: [35S]GTPγS binding on CTR expressed in insect cells; type: biochemical, human; details: insect cell membranes, absence and presence of Gs heterotrimer; four independent experiments
[6] = cell surface ELISA to N-terminal epitope tag; details: glycan lost; control: WT CTR

In the case of salmon calcitonin [sCT], the “sCT-mediated cAMP efficacy at Δ414 CTR” value ([1]; COS7 cells, truncation after Trp413, 5 independent experiments in duplicate) is reported as “no effect on receptor function”, the “sCT potency in cAMP production at H302A CTR” value ([1]; H302A mutant, 3T3-FlpIn cells, four independent experiments in duplicate) is reported as “reduced potency” and the “sCT potency in cAMP accumulation at N130D CTR relative to WT” value ([1]; N130D mutant, five independent experiments) is reported as “reduce the potency”. The “sCT potency in phosphorylation of ERK1/2 at H302A CTR” value [2] was “reduced potency”, the off-rate [3] was “very slow off-rate” and the “sCT affinity at N130D CTR compared to WT” value [4] was “reduced affinity”. The “G protein activation via GTPγS binding, sCT concentration response” value [5] was “can robustly activate Gs”.

B1: calcitonin receptor (CTR): N28D (protein)
parent chain: MRFTFTSRCLALFLLLNHPTPILPAFSNQTYPTIEPKPFLYVVGRKKMMDAQYKCYDRMQQLPAYQGEGPYCNRTWDGWLCWDDTPAGVLSYQFCPDYFPDFDPSEKVTKYCDEKGVWFKHPENNRTWSNYTMCNAFTPEKLKNAYVLYYLAIVGHSLSIFTLVISLGIFVFFRSLGCQRVTLHKNMFLTYILNSMIIIIHLVEVVPNGELVRRDPVSCKILHFFHQYMMACNYFWMLCEGIYLHTLIVVAVFTEKQRLRWYYLLGWGFPLVPTTIHAITRAVYFNDNCWLSVETHLLYIIHGPVMAALVVNFFFLLNIVRVLVTKMRETHEAESHMYLKAVKATMILVPLLGIQFVVFPWRPSNKMLGKIYDYVMHSLIHFQGFFVATIYCFCNNEVQTTVKRQWAQFKIQWNQRWGRRPSNRSARAAAAAAEAGDIPIYICHQELRNEPANNQGEESAEIIPLNIIEQESSA
For B1, the expression_or_secretion [6] was “no change”.

B2: calcitonin receptor (CTR): N130D (protein)
parent chain: B1 parent chain
With B2 the expression_or_secretion [6] was “no change”.

B3: calcitonin receptor (CTR): N73D (protein)
parent chain: B1 parent chain
For B3, the expression_or_secretion [6] was “no change”.

B4: calcitonin receptor (CTR): N125D (protein)
parent chain: B1 parent chain
In the case of B4, the expression_or_secretion [6] is reported as “no change”.
